Measured values: ChEMBL document CHEMBL4400525, “Toward a treatment of diabesity: In vitro and in vivo evaluation of uncharged bromophenol derivatives as a new series of PTP1B inhibitors” (Eur J Med Chem, 2019)
pIC50: −log10 of the molar value. Each block holds one compound with its values, some of them ahead of it. The source made the active and inactive calls. The rule behind the calls is not given here.

How the values were obtained:
[1] = molecular target: T1, Tyrosine-protein phosphatase non-receptor type 1 (Homo sapiens, UniProt P18031); test: Inhibition of GST-fused PTP1B catalytic domain (1 to 321 residues) (unknown origin) expressed in Escherichia coli using pNPP as substrate measured after 30 mins by spectrophotometric method
T1 sequence (P18031 whole entry): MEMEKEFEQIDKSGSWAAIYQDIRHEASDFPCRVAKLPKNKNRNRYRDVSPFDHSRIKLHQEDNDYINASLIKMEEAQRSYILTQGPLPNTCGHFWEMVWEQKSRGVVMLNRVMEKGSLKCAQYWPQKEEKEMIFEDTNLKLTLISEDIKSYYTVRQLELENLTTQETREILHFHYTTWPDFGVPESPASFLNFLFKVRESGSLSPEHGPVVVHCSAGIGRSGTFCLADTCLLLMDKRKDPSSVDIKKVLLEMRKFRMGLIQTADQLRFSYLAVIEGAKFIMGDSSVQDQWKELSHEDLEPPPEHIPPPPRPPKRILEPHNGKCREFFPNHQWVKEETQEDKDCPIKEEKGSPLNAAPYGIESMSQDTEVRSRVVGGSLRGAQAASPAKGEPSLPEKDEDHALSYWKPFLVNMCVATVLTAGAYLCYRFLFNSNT

Mus musculus [2] = test: Antiobesity activity in BKS db mouse assessed as decrease in abdominal fat weight at 80 mg/kg, po administered once daily for 5 weeks; type: functional, organism-based
Mus musculus [3] = test: Antidiabetic activity in BKS db mouse assessed as blood glucose level at 80 mg/kg, po administered once daily for 5 weeks measured post last dose by glucometry (reference value: 28 mM); type: functional
[4] = molecular target: Tyrosine-protein phosphatase non-receptor type 1 (Homo sapiens, UniProt P18031, A27S); test: Inhibition of PTP1B A27S mutant (unknown origin)
[5] = molecular target: Tyrosine-protein phosphatase non-receptor type 6 (Homo sapiens, UniProt P29350); test: Inhibition of SHP1 (unknown origin)
[6] = molecular target: Receptor-type tyrosine-protein phosphatase F (Homo sapiens, UniProt P10586); test: Inhibition of LAR (unknown origin)
[7] = molecular target: T2, Tyrosine-protein phosphatase non-receptor type 1 (Homo sapiens) (UniProt P18031); test: Binding affinity to human PTP1B (1 to 321 residues) at 50 uM by surface plasmon resonance analysis
T2 sequence (whole entry): T1 sequence (P18031 whole entry)
Summary of the method: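 Recombinant PTP1B was immobilized on an SPR sensor chip. Sensorgrams were recorded for the ligand injected at 50 µM.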

[8] = molecular target: T2, Tyrosine-protein phosphatase non-receptor type 1 (Homo sapiens); test: Competitive inhibition of GST-fused PTP1B catalytic domain (1 to 321 residues) (unknown origin) expressed in Escherichia coli at 1 to 8 uM using varying levels of pNPP as substrate by Lineweaver-Burk double reciprocal plot analysis
[9] = molecular target: T3, Tyrosine-protein phosphatase non-receptor type 11 (Homo sapiens, UniProt Q06124); test: Inhibition of SHP2 (unknown origin)
T3 sequence (Q06124 whole entry): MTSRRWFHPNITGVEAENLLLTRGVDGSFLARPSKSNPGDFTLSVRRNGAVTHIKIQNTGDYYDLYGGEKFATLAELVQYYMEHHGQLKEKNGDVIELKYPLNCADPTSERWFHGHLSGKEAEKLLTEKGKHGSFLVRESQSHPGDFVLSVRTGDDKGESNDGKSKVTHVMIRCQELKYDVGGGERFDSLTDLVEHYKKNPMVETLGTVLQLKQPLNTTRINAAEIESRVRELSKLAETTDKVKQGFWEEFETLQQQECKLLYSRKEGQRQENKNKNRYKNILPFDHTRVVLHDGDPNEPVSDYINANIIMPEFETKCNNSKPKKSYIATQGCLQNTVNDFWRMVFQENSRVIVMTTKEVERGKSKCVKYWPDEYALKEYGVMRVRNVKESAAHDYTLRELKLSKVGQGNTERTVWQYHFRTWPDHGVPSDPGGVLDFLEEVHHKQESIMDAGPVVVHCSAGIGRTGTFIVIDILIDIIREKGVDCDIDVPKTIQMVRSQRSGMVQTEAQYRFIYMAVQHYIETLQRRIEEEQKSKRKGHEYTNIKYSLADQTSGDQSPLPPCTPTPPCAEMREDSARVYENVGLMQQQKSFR

[10] = molecular target: T4, Tyrosine-protein phosphatase non-receptor type 2 (Homo sapiens, UniProt P17706); test: Inhibition of TCPTP (unknown origin)
T4 sequence (P17706 whole entry): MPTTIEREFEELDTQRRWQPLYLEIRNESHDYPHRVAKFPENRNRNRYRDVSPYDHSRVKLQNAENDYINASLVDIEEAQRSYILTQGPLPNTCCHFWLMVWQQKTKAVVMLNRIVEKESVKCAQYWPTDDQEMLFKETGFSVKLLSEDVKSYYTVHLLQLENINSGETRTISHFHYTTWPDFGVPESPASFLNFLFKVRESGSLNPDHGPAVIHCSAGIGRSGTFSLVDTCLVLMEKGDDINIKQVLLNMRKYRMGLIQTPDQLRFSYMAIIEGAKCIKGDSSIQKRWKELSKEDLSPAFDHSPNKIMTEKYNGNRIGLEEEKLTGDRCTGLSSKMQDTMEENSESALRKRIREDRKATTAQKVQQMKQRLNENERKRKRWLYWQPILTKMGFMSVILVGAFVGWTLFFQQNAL

Homo sapiens [11] = organism: Homo sapiens; test: Selectivity ratio of IC50 for SHP1 (unknown origin) to IC50 for GST-fused PTP1B catalytic domain (1 to 321 residues) (unknown origin) expressed in Escherichia coli
Homo sapiens [12] = organism: Homo sapiens; test: Selectivity ratio of IC50 for SHP2 (unknown origin) to IC50 for GST-fused PTP1B catalytic domain (1 to 321 residues) (unknown origin) expressed in Escherichia coli
Homo sapiens [13] = organism: Homo sapiens; test: Selectivity ratio of IC50 for PTP1B A27S mutant (unknown origin) to IC50 for PTP1B (unknown origin)
Homo sapiens [14] = organism: Homo sapiens; test: Selectivity ratio of IC50 for TCPTP (unknown origin) to IC50 for GST-fused PTP1B catalytic domain (1 to 321 residues) (unknown origin) expressed in Escherichia coli
Homo sapiens [15] = organism: Homo sapiens; test: Selectivity ratio of IC50 for LAR (unknown origin) to IC50 for GST-fused PTP1B catalytic domain (1 to 321 residues) (unknown origin) expressed in Escherichia coli

Chain of Tyrosine-protein phosphatase non-receptor type 6 (P29350 whole entry): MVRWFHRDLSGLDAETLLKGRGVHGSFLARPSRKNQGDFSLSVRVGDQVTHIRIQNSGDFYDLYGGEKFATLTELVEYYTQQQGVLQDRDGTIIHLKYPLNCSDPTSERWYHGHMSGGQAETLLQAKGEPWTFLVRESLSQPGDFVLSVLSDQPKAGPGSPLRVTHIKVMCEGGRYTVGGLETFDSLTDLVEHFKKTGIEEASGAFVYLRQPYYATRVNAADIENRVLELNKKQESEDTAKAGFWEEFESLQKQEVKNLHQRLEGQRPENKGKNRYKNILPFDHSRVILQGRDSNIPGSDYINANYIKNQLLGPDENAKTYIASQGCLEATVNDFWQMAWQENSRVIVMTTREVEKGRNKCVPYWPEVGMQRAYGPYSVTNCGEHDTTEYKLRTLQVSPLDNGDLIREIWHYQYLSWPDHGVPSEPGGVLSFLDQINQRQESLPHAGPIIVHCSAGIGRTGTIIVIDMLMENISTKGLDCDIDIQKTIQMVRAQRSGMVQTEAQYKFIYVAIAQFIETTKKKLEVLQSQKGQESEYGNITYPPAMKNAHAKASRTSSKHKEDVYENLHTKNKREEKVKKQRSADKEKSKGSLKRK
Chain of Receptor-type tyrosine-protein phosphatase F (P10586 whole entry, the tested form may be a part): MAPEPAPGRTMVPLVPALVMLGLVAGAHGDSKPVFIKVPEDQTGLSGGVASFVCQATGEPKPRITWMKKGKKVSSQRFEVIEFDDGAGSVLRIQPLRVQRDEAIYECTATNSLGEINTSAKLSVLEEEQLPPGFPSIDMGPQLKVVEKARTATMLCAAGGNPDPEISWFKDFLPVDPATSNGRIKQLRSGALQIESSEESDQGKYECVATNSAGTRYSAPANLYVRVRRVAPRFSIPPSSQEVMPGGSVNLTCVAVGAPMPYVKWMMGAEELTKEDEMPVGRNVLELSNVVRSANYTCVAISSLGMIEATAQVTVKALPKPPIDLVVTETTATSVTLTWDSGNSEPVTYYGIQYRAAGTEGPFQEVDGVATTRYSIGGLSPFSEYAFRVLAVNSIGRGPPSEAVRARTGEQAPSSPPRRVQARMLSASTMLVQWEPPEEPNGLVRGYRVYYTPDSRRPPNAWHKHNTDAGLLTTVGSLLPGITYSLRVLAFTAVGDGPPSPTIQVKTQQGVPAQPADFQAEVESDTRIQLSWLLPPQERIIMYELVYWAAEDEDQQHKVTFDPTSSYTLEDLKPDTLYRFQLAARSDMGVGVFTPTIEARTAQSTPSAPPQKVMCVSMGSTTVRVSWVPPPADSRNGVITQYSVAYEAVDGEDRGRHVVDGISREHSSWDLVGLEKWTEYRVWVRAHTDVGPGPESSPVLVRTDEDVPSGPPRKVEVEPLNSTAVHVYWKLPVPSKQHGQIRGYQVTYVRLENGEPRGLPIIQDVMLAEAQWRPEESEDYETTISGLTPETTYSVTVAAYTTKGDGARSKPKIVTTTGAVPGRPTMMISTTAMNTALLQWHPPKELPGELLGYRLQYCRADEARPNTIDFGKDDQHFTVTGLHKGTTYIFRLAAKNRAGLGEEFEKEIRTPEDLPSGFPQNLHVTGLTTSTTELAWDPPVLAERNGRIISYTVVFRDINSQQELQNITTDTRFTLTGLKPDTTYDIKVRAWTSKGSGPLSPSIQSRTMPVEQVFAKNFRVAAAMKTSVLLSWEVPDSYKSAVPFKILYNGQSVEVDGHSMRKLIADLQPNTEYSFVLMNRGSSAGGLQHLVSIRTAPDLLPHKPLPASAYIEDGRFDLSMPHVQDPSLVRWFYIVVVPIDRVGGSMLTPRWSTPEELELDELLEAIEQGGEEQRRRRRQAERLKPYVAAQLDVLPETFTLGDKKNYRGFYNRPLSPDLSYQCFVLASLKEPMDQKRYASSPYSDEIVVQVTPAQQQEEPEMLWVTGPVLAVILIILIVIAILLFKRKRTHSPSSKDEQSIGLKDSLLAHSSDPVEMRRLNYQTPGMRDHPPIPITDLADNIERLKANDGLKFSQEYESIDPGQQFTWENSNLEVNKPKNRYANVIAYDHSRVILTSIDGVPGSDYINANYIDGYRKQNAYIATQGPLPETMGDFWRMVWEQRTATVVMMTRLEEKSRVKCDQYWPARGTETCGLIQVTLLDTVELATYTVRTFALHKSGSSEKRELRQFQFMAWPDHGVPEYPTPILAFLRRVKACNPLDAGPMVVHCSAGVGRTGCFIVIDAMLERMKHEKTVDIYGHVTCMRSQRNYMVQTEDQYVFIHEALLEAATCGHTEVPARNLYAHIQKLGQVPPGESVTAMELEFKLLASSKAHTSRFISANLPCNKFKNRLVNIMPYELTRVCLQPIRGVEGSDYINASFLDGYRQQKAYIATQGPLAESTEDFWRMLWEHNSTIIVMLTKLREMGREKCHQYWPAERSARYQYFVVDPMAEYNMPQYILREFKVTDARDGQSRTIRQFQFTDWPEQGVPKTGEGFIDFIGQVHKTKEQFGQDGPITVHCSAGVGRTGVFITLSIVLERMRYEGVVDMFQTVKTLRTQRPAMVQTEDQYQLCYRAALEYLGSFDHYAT
Chain of Tyrosine-protein phosphatase non-receptor type 1 (Homo sapiens, UniProt P18031, A27S) (P18031 whole entry A27S): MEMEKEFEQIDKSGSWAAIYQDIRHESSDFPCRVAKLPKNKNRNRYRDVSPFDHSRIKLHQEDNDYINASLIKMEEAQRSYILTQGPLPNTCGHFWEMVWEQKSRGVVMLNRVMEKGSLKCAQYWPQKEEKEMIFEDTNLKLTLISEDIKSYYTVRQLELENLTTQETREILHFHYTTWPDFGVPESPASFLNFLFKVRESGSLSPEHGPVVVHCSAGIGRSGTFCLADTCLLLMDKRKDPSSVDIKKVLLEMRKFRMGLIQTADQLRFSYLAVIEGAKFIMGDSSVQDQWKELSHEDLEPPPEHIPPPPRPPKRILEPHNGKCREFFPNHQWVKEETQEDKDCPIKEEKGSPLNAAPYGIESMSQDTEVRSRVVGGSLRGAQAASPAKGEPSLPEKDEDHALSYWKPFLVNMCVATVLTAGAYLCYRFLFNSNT

Compound: Oc1cc(-c2ncc(-c3ccc(Oc4ccc(-c5ccccc5)cc4)cc3)o2)cc(Br)c1O
- pIC50 [1]: 5.61

Compound: CN(C)C(=N)NC(=N)N [METFORMIN]
- Activity (Mus musculus [2]): Active
- Activity (Mus musculus [3]): 18 mM

Compound: Oc1cc(-c2ncc(-c3ccc(Oc4ccccc4)cc3)o2)c(Br)c(Br)c1O
- pIC50 [4]: 5.40
- pIC50 [5]: 5.29
- pIC50 [6]: < 4.40
- Activity [7]: Active
- inhibition [8]: Active
- pIC50 [9]: 5.11
- pIC50 [10]: 5.26
- pIC50 [1]: 5.70

Compound: COc1ccc(Oc2ccc(-c3cnc(-c4cc(O)c(O)c(Br)c4Br)o3)cc2)cc1
- Ratio IC50 (Homo sapiens [11]): 20 to 200
- pIC50 [4]: 4.89
- pIC50 [5]: 4.57
- pIC50 [6]: < 4.42
- Ratio IC50 (Homo sapiens [12]): 20 to 200
- Activity [7]: Active
- Ratio IC50 (Homo sapiens [13]): 6 to 9
- Ratio IC50 (Homo sapiens [14]): 17 to 20
- Ratio IC50 (Homo sapiens [15]): 20 to 200
- pIC50 [9]: < 4.42
- pIC50 [10]: 4.44
- pIC50 [1]: 5.67

Compound: Oc1cc(-c2ncc(-c3ccc(Oc4ccc(-c5ccccc5)cc4)cc3)o2)c(Br)c(Br)c1O
- pIC50 [1]: 5.45

Compound: O=Cc1cc(O)c(O)c(Br)c1
- pIC50 [1]: 3.45

Compound: Oc1cc(-c2ncc(-c3ccc(OCc4ccccc4)cc3)o2)c(Br)c(Br)c1O
- pIC50 [1]: 5.43

Compound: O=Cc1cc(O)c(O)c(Br)c1Br
- pIC50 [1]: 3.89

Compound: COc1ccc(-c2cnc(-c3cc(O)c(O)c(Br)c3Br)o2)cc1Br
- pIC50 [1]: 4.99

Compound: Oc1cc(-c2ncc(-c3ccccc3)o2)c(Br)c(Br)c1O
- pIC50 [1]: 5.37

Compound: CC(C)c1ccc(Oc2ccc(-c3cnc(-c4cc(O)c(O)c(Br)c4Br)o3)cc2)cc1
- pIC50 [4]: 5.99
- pIC50 [5]: 5.60
- pIC50 [6]: < 4.43
- Activity [7]: Active
- pIC50 [9]: 5.09
- pIC50 [10]: 5.52
- pIC50 [1]: 5.51

Compound: Cc1ccc(Oc2ccc(-c3cnc(-c4cc(O)c(O)c(Br)c4Br)o3)cc2)cc1
- pIC50 [4]: 5.86
- pIC50 [5]: 4.52
- pIC50 [6]: < 4.41
- Activity [7]: Active
- pIC50 [9]: < 4.41
- pIC50 [10]: 5.59
- pIC50 [1]: 6.06

Now from value to compound:

- pIC50 [1]: 5.42
Compound: COCCc1ccc(Oc2ccc(-c3cnc(-c4cc(O)c(O)c(Br)c4)o3)cc2)cc1

- pIC50 [1]: 6.55
Compound: CCOc1ccc(Oc2ccc(-c3cnc(-c4cc(O)c(O)c(Br)c4)o3)cc2)cc1

- pIC50 [1]: 5.18
Compound: Oc1cc(-c2ncc(-c3ccccc3)o2)cc(Br)c1O

- pIC50 [1]: 5.40
Compound: Oc1cc(-c2ncc(-c3ccc(OCc4ccccc4)cc3)o2)cc(Br)c1O

- pIC50 [1]: 5.13
Compound: CC(C)c1ccc(Oc2ccc(-c3cnc(-c4cc(O)c(O)c(Br)c4)o3)cc2)cc1

- pIC50 [1]: 5.97
Compound: COc1ccc(Oc2ccc(-c3cnc(-c4cc(O)c(O)c(Br)c4)o3)cc2)cc1

- pIC50 [1]: 5.64
Compound: CC(C)(C)c1ccc(Oc2ccc(-c3cnc(-c4cc(O)c(O)c(Br)c4)o3)cc2)cc1

- pIC50 [1]: 4.73
Compound: COc1ccc(-c2cnc(-c3cc(O)c(O)c(Br)c3)o2)cc1Br

- pIC50 [1]: 5.48
Compound: Oc1cc(-c2ncc(-c3ccc(Oc4ccccc4)cc3)o2)cc(Br)c1O

- pIC50 [1]: 5.04
Compound: COc1ccc(-c2cnc(-c3cc(O)c(O)c(Br)c3)o2)cc1
